How the values were obtained:
Melanoma cell = assay: cells; format: functional; details: Homo sapiens
OVCAR-3 = assay: Growth inhibition of human OVCAR-3 cells at 10 uM relative to control; format: functional; details: values are per cent of control
Procedure, shortened: (§1)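 Single-dose preliminary screen in the NCI human cancer cell line panel, run by the NIH. Percent inhibition of cell line growth was calculated by comparison with untreated samples.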

SNB-75 = assay: Growth inhibition of human SNB75 cells at 10 uM relative to control; format: functional; details: values are per cent of control
Procedure, shortened: (§2)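 Single-dose NCI human tumour cell line screen, run by the NIH. Percent inhibition of cell line growth was calculated by comparison with untreated samples.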

NCI-H522 = assay: Growth inhibition of human NCI-H522 cells at 10 uM relative to control; format: functional; details: values are per cent of control
Procedure, shortened: as §1

M14 = assay: Growth inhibition of human M14 cells at 10 uM relative to control; format: functional; details: values are per cent of control
Procedure, shortened: as §1

LOX IMVI = assay: Growth inhibition of human LOXIMVI cells at 10 uM relative to control; format: functional; details: values are per cent of control
Procedure, shortened: as §1

[1] = Growth inhibition of human RPMI8266 cells at 10 uM relative to control; format: functional; details: values are per cent of control
Procedure, shortened: as §1

ACHN = assay: Growth inhibition of human ACHN cells at 10 uM relative to control; format: functional; details: values are per cent of control
Procedure, shortened: as §1

SK-MEL-2 = assay: Growth inhibition of human SK-MEL-2 cells at 10 uM relative to control; format: functional; details: values are per cent of control
Procedure, shortened: as §1

HCT-116 = assay: Growth inhibition of human HCT116 cells at 10 uM relative to control; format: functional; details: values are per cent of control
Procedure, shortened: as §1

Malme-3M = assay: Growth inhibition of human MALME-3M cells at 10 uM relative to control; format: functional; details: values are per cent of control
Procedure, shortened: as §1

CCRF-CEM = assay: Growth inhibition of human CCRF-CEM cells at 10 uM relative to control; format: functional; details: values are per cent of control
Procedure, shortened: as §1

MOLT-4 = assay: Growth inhibition of human MOLT4 cells at 10 uM relative to control; format: functional; details: values are per cent of control
Procedure, shortened: as §1

BT-549 = assay: Growth inhibition of human BT549 cells at 10 uM relative to control; format: functional; details: values are per cent of control
Procedure, shortened: as §1

U-251 = assay: Growth inhibition of human U251 cells at 10 uM relative to control; format: functional; details: values are per cent of control
Procedure, shortened: as §2

DU-145 = assay: Growth inhibition of human DU145 cells at 10 uM relative to control; format: functional; details: values are per cent of control
Procedure, shortened: as §1

NCI-H460 = assay: Growth inhibition of human NCI-H460 cells at 10 uM relative to control; format: functional; details: values are per cent of control
Procedure, shortened: as §1

MDA-MB-435 = assay: Growth inhibition of human MDA-MB-435 cells at 10 uM relative to control; format: functional; details: values are per cent of control
Procedure, shortened: as §1

HCC 2998 = assay: Growth inhibition of human HCC2998 cells at 10 uM relative to control; format: functional; details: values are per cent of control
Procedure, shortened: as §1

SN12C = assay: Growth inhibition of human SN12C cells at 10 uM relative to control; format: functional; details: values are per cent of control
Procedure, shortened: as §1

IGROV-1 = assay: Growth inhibition of human IGROV1 cells at 10 uM relative to control; format: functional; details: values are per cent of control
Procedure, shortened: as §1

PC-3 = assay: Growth inhibition of human PC3 cells at 10 uM relative to control; format: functional; details: values are per cent of control
Procedure, shortened: as §1

cells = format: functional; details: Homo sapiens, Cancer cell lines
EKVX = assay: Growth inhibition of human EKVX cells at 10 uM relative to control; format: functional; details: values are per cent of control
Procedure, shortened: as §1

SK-MEL-28 = assay: Growth inhibition of human SK-MEL-28 cells at 10 uM relative to control; format: functional; details: values are per cent of control
Procedure, shortened: as §1

SF-295 = assay: Growth inhibition of human SF295 cells at 10 uM relative to control; format: functional; details: values are per cent of control
Procedure, shortened: as §1

SNB-19 = assay: Growth inhibition of human SNB19 cells at 10 uM relative to control; format: functional; details: values are per cent of control
Procedure, shortened: as §1

UO-31 = assay: Growth inhibition of human UO31 cells at 10 uM relative to control; format: functional; details: values are per cent of control
Procedure, shortened: as §2

Histone deacetylase 1 = Histone deacetylase 1 (Homo sapiens, UniProt Q13547); assay: Inhibition of human HDAC1
A549 = assay: Growth inhibition of human A549 cells at 10 uM relative to control; format: functional; details: values are per cent of control
Procedure, shortened: as §1

SF-539 = assay: Growth inhibition of human SF539 cells at 10 uM relative to control; format: functional; details: values are per cent of control
Procedure, shortened: as §1

HOP-62 = assay: Growth inhibition of human HOP62 cells at 10 uM relative to control; format: functional; details: values are per cent of control
Procedure, shortened: as §1

HT-29 = assay: Growth inhibition of human HT-29 cells at 10 uM relative to control; format: functional; details: values are per cent of control
Procedure, shortened: as §1

Sequence of Histone deacetylase 1 (Q13547 whole entry): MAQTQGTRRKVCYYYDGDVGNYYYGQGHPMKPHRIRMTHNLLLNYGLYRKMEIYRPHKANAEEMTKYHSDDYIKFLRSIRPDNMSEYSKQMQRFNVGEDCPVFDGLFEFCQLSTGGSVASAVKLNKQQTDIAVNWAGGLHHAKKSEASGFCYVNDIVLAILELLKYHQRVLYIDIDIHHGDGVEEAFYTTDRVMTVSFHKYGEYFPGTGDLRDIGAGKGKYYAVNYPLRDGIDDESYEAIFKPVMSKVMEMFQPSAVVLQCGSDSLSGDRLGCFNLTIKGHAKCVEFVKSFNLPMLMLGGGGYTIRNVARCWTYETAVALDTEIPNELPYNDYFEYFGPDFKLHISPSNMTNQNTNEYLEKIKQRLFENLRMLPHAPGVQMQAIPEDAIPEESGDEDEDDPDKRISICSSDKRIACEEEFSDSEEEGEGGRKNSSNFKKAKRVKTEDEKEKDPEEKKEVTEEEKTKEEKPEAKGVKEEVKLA

O=C(/C=C/c1cn(C/C=C/c2ccccc2)nn1)NO
inhibition at 10 µM (Melanoma cell): -43% | growth, % of control at 10 µM (OVCAR-3): -16.2% | growth, % of control at 10 µM (SNB-75): 16.7% | growth, % of control at 10 µM (NCI-H522): 8.32% | growth, % of control at 10 µM (M14): 1.63% | growth, % of control at 10 µM (LOX IMVI): -72.6% | growth, % of control at 10 µM [1]: -13.9% | growth, % of control at 10 µM (ACHN): -51.2% | growth, % of control at 10 µM (SK-MEL-2): -51.7% | growth, % of control at 10 µM (HCT-116): -69% | growth, % of control at 10 µM (Malme-3M): -28.7% | growth, % of control at 10 µM (CCRF-CEM): 9.16% | growth, % of control at 10 µM (MOLT-4): -7.12% | growth, % of control at 10 µM (BT-549): 43.3% | growth, % of control at 10 µM (U-251): -89.9% | growth, % of control at 10 µM (DU-145): -28.7% | growth, % of control at 10 µM (NCI-H460): 7.36% | growth, % of control at 10 µM (MDA-MB-435): 21.3% | growth, % of control at 10 µM (HCC 2998): -1.33% | growth, % of control at 10 µM (SN12C): 25% | growth, % of control at 10 µM (IGROV-1): -13.8% | growth, % of control at 10 µM (PC-3): 11% | growth percent at 10 µM (cells): -20% | growth, % of control at 10 µM (EKVX): 23.7% | growth, % of control at 10 µM (SK-MEL-28): -15% | growth, % of control at 10 µM (SF-295): -55.5% | growth, % of control at 10 µM (SNB-19): -12.4% | growth, % of control at 10 µM (UO-31): 0.73% | IC50 (Histone deacetylase 1): 104 nM | growth, % of control at 10 µM (A549): -8.94% | growth, % of control at 10 µM (SF-539): 5.16% | growth, % of control at 10 µM (HOP-62): -31.7% | growth, % of control at 10 µM (HT-29): 12%
